From ChEMBL document CHEMBL1649062, “Integration of lead optimization with crystallography for a membrane-bound ion channel target: discovery of a new class of AMPA receptor positive allosteric modulators” (J Med Chem, 2011)
In brackets after ≈: the same amount, converted by molar mass. Activity calls are given as the source filed them.

Assays:
[1] = Apparent permeability of the compound; format: ADME; conditions: not told
Outline: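 Artificial membrane permeability: donor holds 10 mM sample in pH 7.05 phosphate buffer with 0.5% hydroxypropylcyclodextrin. Membrane is 1.8% phosphatidylcholine and 1% cholesterol in decane. Donor and acceptor concentrations measured by LCMS after 3 h at room temperature; permeability expressed in nm/s.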

[2] = Distribution coefficient, log D of the compound at pH 7.4; format: physicochemical; conditions: octanol/water
Cytochrome P450 1A2 = biological target: T1, Cytochrome P450 1A2 (Homo sapiens, UniProt P05177); experiment: Inhibition of human CYP1A2 by fluorescence assay; format: ADME
T1 sequence (P05177 whole entry): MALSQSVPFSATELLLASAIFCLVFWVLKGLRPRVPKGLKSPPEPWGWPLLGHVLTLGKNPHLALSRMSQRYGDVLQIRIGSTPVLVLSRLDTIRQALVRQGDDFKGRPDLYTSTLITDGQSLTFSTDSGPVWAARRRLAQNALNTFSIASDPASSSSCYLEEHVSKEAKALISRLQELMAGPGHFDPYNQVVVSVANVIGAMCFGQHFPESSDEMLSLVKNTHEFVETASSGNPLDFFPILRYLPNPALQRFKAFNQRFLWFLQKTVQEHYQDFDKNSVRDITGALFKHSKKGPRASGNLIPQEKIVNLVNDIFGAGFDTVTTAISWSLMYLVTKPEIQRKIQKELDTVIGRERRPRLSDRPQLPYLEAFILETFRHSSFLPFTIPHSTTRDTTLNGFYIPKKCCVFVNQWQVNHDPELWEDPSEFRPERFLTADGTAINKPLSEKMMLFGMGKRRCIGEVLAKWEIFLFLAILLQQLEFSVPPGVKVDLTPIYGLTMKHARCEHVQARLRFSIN
Outline: (§1)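 Recombinant human CYP bactosomes (0.1 mg/mL) in 50 mM potassium phosphate pH 7.4, preincubated 10 min at 37 °C with test compound (0.1-10 μM, 7 concentrations) and fluorogenic substrate. Substrates: ethoxyresorufin 0.5 μM (1A2), FCA 50 μM (2C9), BMC 10 μM (2C19), MMC 10 μM (2D6), DEF 1 μM or 7-BQ 25 μM (3A4). Reaction started with NADPH regenerating system; metabolite formation read over 10 min. IC50 from percent of control rate; miconazole control; triplicate.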

Brain [3] = experiment: Brain tissue binding in rat at 3 mg/kg, po; format: ADME, organism-based; parameters: dose 3 mg/kg, route oral; conditions: in vivo
Glutamate receptor 2 [4] = biological target: T2, Glutamate receptor 2 (Homo sapiens, UniProt P42262); experiment: Allosteric modulation of human recombinant GluA2 receptor flip isoform expressed in HEK293 cells assessed as potentiation of glutamate-induced calcium influx by Fluo-4/FLIPR method relative to cyclothiazide; format: cell-based
Outline: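 Stable GluA2 flip (unedited) cells seeded to confluence 2-3 days before assay; washed in HEPES buffer (145 NaCl, 5 KCl, 2 CaCl2, 1 MgCl2, 5.5 glucose, pH 7.3), loaded with 2 μM Fluo4-AM 60 min at room temperature. FLIPR dual addition: compound 5 min before 100 μM glutamate; fluorescence rise expressed against maximal cyclothiazide response, fitted pEC50 and Asym max; n ≥ 3.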

Cytochrome P450 2D6 = Cytochrome P450 2D6 (Homo sapiens, UniProt P10635); experiment: Inhibition of human CYP2D6 by fluorescence assay; format: ADME; outline: as §1
Glutamate receptor 2 [5] = biological target: T2, Glutamate receptor 2; experiment: Allosteric modulation of human recombinant GluA2 receptor flip isoform expressed in HEK293 cells assessed as potentiation of glutamate-induced calcium influx by Fluo-4/FLIPR method; format: cell-based
Outline: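 Stable GluA2 flip (unedited) cell line grown in DMEM/F12 with 10% FBS and seeded to confluence 2-3 days before use. Cells washed in HEPES buffer (pH 7.3) and loaded with 2 μM Fluo-4 AM for 60 min at room temperature. On FLIPR, compound was added 5 min before 100 μM glutamate. pEC50 and asymptotic maximum are relative to the maximal response to cyclothiazide, n ≥ 3.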

Cytochrome P450 3A4 = Cytochrome P450 3A4 (Homo sapiens, UniProt P08684); experiment: Inhibition of human CYP3A4 by fluorescence assay; format: ADME; outline: as §1
[6] = Plasma protein binding in rat at 3 mg/kg, po; format: ADME, organism-based; parameters: dose 3 mg/kg, route oral; conditions: read-out: PPB (converted)
[7] = AUC (0 to t) in rat blood at 3 mg/kg, po; format: ADME, organism-based; parameters: dose 3 mg/kg, route oral; conditions: whole blood
[8] = Kinetic solubility of the compound in phosphate buffered saline of pH 7.4; format: physicochemical
Outline: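 Kinetic solubility: 10 mM DMSO stock, 5 μL diluted to 100 μL with pH 7.4 phosphate-buffered saline, equilibrated 1 h at room temperature, filtered, filtrate quantified by calibrated flow-injection chemiluminescent nitrogen detection.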

Cytochrome P450 2C9 = Cytochrome P450 2C9 (Homo sapiens, UniProt P11712); experiment: Inhibition of human CYP2C9 by fluorescence assay; format: ADME; outline: as §1
[9] = Cmax in rat blood at 3 mg/kg, po; format: ADME, organism-based; parameters: dose 3 mg/kg, route oral; conditions: whole blood
Cytochrome P450 2C19 = Cytochrome P450 2C19 (Homo sapiens, UniProt P33261); experiment: Inhibition of human CYP2C19 by fluorescence assay; format: ADME; outline: as §1
[10] = Distribution coefficient, log D of the compound; format: physicochemical; conditions: octanol/water
Rattus norvegicus [11] = experiment: Cognitive enhancing effect in Wistar rat assessed as reversal of scopolamine-induced amnesic deficit at 10 to 30 mg/kg, ip by passive avoidance test
[12] = Clearance in rat at 3 mg/kg, po; format: ADME, organism-based; parameters: dose 3 mg/kg, route oral; conditions: in vivo
Outline: (§2)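 Rats dosed orally at 3 mg/kg; blood sampled via the hepatic portal vein and heart. Estimated clearance derived from in vivo hepatic extraction, taking rat liver blood flow as 85 (mL/min)/kg.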

[13] = Inhibition of human CYP450 by fluorescence assay; format: ADME
Outline: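 Recombinant human CYP1A2, 2C9, 2C19, 2D6 and 3A4 bactosomes (0.1 mg/mL protein) preincubated 10 min at 37 °C in 50 mM potassium phosphate pH 7.4 with test compound (0.1–10 μM, methanol 3–4.5% final) and fluorogenic probe: ethoxyresorufin 0.5 μM (1A2), FCA 50 μM (2C9), BMC 10 μM (2C19), MMC 10 μM (2D6), DEF 1 μM or 7-BQ 25 μM (3A4). NADPH-regenerating system added; fluorescent metabolite read 10 min; rate as % control; IC50 fitted; triplicate.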

Brain [14] = experiment: Drug level in Lister Hooded rat assessed per gram of tissue at 150 mg/kg, ip; format: ADME, organism-based; parameters: dose 150 mg/kg, route intraperitoneal; conditions: in vivo
Outline: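 Male Lister Hooded rats pretreated 30 min before the maximal electroshock threshold test with compound or saline vehicle; picrotoxin served as positive control. Corneal current applied, CC50 about 60-70 mA, 0.1 ms. Brain levels measured in satellite rats sampled immediately after testing.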

[15] = AUC ( 0 to t) in rat at 3 mg/kg, po; format: ADME, organism-based, Plasma; parameters: dose 3 mg/kg, route oral; conditions: plasma
in vivo = conditions: rat, brain and blood, po, 3 mg/kg
[16] = Cmax in rat at 3 mg/kg, po; format: ADME, organism-based; parameters: dose 3 mg/kg, route oral; conditions: in vivo
Rattus norvegicus [17] = experiment: Neurotoxicity in Lister Hooded rat assessed proconvulsant effect at 150 mg/kg, ip by MEST test; format: toxicity, organism-based; parameters: dose 150 mg/kg, route intraperitoneal; conditions: in vivo
Outline: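 Male Lister Hooded rats pretreated with compound, saline vehicle or picrotoxin 30 min before corneal electroshock (CC50 about 60–70 mA, 0.1 ms); tonic and tonic-clonic seizure threshold scored; brain concentrations taken from satellite rats sampled right after testing.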

Brain [18] = experiment: Drug level in Lister Hooded rat assessed per gram of tissue at 3 mg/kg, ip; format: ADME, organism-based; parameters: dose 3 mg/kg, route intraperitoneal; conditions: in vivo
Outline: (§3)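 Male Lister Hooded rats (n = 9-12/group) tested for reversal of a 24 h delay-induced deficit in novel object recognition. Significant doses flagged. Brain concentrations measured in the study animals at the end of the test.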

[19] = Blood Clearance in rat at 3 mg/kg, po; format: ADME, organism-based; parameters: dose 3 mg/kg, route oral; conditions: whole blood; outline: as §2
Brain [20] = experiment: Drug level in Lister Hooded rat assessed per gram of tissue at 10 mg/kg, ip; format: ADME, organism-based; parameters: dose 10 mg/kg, route intraperitoneal; conditions: in vivo; outline: as §3
Brain [21] = experiment: Drug level in Lister Hooded rat assessed per gram of tissue at 1 mg/kg, ip; format: ADME, organism-based; parameters: dose 1 mg/kg, route intraperitoneal; conditions: in vivo; outline: as §3

T2 sequence (P42262 whole entry, canonical isoform): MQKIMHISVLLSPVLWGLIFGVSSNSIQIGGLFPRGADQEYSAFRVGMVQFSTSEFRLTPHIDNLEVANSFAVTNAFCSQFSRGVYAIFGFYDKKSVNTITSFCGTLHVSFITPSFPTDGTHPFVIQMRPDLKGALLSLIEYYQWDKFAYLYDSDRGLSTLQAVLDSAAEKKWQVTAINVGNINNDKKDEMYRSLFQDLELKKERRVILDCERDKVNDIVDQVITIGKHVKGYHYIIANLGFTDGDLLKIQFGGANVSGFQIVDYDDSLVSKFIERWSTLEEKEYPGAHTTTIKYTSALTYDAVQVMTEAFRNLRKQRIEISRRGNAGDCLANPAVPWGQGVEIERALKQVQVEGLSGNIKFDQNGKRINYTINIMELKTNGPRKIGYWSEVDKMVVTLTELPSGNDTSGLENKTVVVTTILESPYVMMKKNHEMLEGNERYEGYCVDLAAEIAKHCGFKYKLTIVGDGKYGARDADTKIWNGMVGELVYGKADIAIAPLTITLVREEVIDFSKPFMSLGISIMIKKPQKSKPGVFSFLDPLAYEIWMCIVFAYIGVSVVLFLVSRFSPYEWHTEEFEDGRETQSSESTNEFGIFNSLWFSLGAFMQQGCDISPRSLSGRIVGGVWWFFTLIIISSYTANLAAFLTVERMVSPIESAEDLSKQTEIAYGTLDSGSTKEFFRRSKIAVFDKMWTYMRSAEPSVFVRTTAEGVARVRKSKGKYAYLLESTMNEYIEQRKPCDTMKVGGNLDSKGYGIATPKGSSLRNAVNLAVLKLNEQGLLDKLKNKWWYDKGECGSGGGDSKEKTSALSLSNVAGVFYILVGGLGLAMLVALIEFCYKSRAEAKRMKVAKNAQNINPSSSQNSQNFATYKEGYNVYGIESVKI
Cytochrome P450 2C19, sequence (P33261 whole entry): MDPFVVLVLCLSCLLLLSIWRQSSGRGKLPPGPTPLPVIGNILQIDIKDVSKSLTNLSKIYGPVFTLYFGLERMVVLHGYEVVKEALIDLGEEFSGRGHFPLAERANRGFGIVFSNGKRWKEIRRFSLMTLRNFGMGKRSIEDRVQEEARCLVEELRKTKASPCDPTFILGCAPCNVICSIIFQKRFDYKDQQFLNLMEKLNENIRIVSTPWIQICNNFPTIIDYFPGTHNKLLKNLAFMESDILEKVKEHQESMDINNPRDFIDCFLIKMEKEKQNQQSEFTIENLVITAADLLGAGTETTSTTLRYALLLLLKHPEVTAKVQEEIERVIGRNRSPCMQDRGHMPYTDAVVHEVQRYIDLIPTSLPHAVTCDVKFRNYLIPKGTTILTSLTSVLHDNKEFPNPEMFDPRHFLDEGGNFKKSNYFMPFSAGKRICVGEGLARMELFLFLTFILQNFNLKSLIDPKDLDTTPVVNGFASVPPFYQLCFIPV
Cytochrome P450 3A4, sequence (P08684 whole entry): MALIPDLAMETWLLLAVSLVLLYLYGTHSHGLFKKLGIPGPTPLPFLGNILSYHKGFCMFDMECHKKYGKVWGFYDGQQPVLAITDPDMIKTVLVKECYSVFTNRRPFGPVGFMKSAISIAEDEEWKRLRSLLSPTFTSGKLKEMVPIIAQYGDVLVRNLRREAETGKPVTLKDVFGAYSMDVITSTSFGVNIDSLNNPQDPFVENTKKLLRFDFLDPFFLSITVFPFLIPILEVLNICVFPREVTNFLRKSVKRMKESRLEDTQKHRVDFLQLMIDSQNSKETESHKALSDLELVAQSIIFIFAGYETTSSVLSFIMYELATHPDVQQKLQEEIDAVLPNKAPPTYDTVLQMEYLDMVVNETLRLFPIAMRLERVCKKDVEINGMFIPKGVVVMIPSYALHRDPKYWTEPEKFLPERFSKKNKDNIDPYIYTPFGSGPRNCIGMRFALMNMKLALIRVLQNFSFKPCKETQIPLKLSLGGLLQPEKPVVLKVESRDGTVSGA
Cytochrome P450 2D6, sequence (P10635 whole entry, canonical isoform): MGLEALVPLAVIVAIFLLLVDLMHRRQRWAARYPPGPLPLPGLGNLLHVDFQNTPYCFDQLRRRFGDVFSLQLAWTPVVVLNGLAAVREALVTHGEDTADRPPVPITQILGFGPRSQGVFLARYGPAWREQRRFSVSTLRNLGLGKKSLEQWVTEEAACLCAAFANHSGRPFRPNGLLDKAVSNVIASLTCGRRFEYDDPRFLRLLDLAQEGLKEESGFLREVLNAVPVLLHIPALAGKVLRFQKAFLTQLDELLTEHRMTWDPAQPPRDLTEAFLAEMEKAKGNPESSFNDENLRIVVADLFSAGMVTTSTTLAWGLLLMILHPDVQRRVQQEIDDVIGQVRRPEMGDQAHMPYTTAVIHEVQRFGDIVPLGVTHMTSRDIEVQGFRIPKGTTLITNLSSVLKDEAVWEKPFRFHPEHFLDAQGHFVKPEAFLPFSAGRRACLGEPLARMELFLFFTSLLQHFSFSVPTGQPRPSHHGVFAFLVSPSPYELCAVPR
Cytochrome P450 2C9, sequence (P11712 whole entry): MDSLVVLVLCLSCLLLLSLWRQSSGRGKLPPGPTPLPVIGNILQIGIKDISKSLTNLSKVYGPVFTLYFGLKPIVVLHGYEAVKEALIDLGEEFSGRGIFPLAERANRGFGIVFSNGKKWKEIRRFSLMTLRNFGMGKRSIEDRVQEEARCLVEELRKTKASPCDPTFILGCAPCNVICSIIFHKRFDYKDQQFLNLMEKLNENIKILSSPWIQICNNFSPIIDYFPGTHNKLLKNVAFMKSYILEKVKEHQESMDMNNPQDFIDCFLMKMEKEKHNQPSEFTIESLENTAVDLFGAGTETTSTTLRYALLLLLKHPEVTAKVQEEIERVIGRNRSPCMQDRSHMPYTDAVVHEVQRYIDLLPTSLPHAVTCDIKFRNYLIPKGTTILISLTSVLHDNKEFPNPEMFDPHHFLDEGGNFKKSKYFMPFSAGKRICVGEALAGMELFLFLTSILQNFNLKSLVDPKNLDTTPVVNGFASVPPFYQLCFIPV

Papp [1] [×10⁻⁶ cm/s] | logD [2] | IC50 (Cytochrome P450 1A2) [µM] | Brain tissue binding (% bound) (Brain [3]) [%] | Activity (Glutamate receptor 2 [4]) [%] | IC50 (Cytochrome P450 2D6) [µM] | EC50 (Glutamate receptor 2 [5]) [µM] | IC50 (Cytochrome P450 3A4) [µM] | fraction unbound [6] | AUC(0-t) [7] [ng·h/mL] | solubility kinetic [8] [µg/mL] | IC50 (Cytochrome P450 2C9) [µM] | Cmax [9] [ng/mL] | IC50 (Cytochrome P450 2C19) [µM] | logD [10] | IC50 [13] [µM] | Drug uptake (Brain [14]) [ng/g] | Structure (SMILES) | Activity (Rattus norvegicus [17]) | also measured
44 | 2.6 | > 10 | 94.9 | 116 | > 10 | 5.01 | > 10 | 0.057 | 824 | 123 (≈ 337 µM) | > 10 | 331 | > 10 |  |  |  | O=C1CCCN1Cc1ccc(-n2nc(C(F)(F)F)c3c2COCC3)cc1 |  | 
45.5 |  |  | 96.8 | 81 |  | > 20 |  | 0.026 |  | 123 (≈ 324 µM) |  |  |  | 3.1 | > 10 | 7168 | O=C(c1ccc(-n2nc(C(F)(F)F)c3c2CCCC3)cc1)N1CCOCC1 | Non-toxic | Activity (Rattus norvegicus [11]): inactive; CL/F [12]: 14 mL/min/kg; AUC(0-t) [15]: 1980 ng·h/mL; Kp (in vivo): 1.2; Cmax [16]: 586 ng/mL
 |  |  |  | 112 |  | 10 |  |  |  | 12 (≈ 30 µM) |  |  |  | 3.2 | > 10 |  | O=S(=O)(NCc1ccc(-n2nc(C(F)(F)F)c3c2CCCC3)cc1)C1CC1 |  | 
33.5 |  |  | 99.2 | 112 |  | 7.94 |  | 0.021 |  | 103 (≈ 276 µM) |  |  |  | 2.5 | > 10 | 5074 | CS(=O)(=O)NCc1ccc(-n2nc(C(F)(F)F)c3c2CCCC3)cc1 | Non-toxic | CL/F [12]: 43 mL/min/kg; AUC(0-t) [15]: 416 ng·h/mL; Kp (in vivo): 1.6; Cmax [16]: 197 ng/mL
 |  |  |  | 79 |  | 1.26 |  |  |  | 47 (≈ 139 µM) |  |  |  |  | > 10 |  | CC(=O)NCc1ccc(-n2nc(C(F)(F)F)c3c2CCCC3)cc1 |  | 
49.5 | 2.4 | > 10 | 88.4 | 81 | > 10 | > 20 | > 10 | 0.137 | 1330 | 192 (≈ 526 µM) | > 10 | 551 | > 10 |  |  | 22525 | O=C(c1ccc(-n2nc(C(F)(F)F)c3c2CCOC3)cc1)N1CCCC1 | Non-toxic | Drug uptake (Brain [18]): 983 ng/g; Activity (Rattus norvegicus [11]): Active; CL/F [19]: 6 mL/min/kg; Drug uptake (Brain [20]): 2609 ng/g; Drug uptake (Brain [21]): 228 ng/g
 |  |  |  | 37 |  | 31.6 | 6 |  |  | 31 (≈ 76.8 µM) | 0.3 |  | 7 | 3.8 |  |  | O=C(N1CCCC1)C1(c2ccc(-n3nc(C(F)(F)F)c4c3CCCC4)cc2)CC1 |  | 
47 | 2.4 | > 8 | 87.9 | 138 | > 8 | 10 | > 8 | 0.16 | 972 | 215 (≈ 588 µM) | > 8 | 808 | > 8 |  |  |  | O=C1CCCN1Cc1ccc(-n2nc(C(F)(F)F)c3c2CCOC3)cc1 |  | CL/F [19]: 41 mL/min/kg
